Reference: article PMC10350030 (bioRxiv, 2023)
Entries after “also recorded” stand apart in the source; their conditions may differ.

Experiments:
FAM-Aβ42 = FAM-Aβ42 (Homo sapiens, UniProt P05067); assay type: biochemical; settings: for enhancement of CP-induced degradation of FAM-Aβ42 by anti-oxidants: compared with CP only group
mature iPS neurons = test: Toxicity study with iPS neuronal cells; assay type: cell-based; settings: 24 hours, Tuj-1 staining; for neuritic continuity of neurons treated with Aβ oligomers: Aβ Oligomer (20 μM)
Method in brief: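 Neurons came from iPS cells differentiated from blood stem cells and were used as mature cultures 12 days after seeding. They were treated with Aβ oligomers (20 µM), with or without test compound. Neuronal morphology and neurite continuity were assessed by immunocytochemistry for Tuj-1, a neuronal class III β-tubulin marker.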

[1] = Fluorescence spectra of FAM-Aβ42 during incubation in PBS; assay type: physicochemical; settings: PBS buffer, 0 to 60 minutes, peptide alone
SH-SY5Y cells = test: ApopTag fluorescein in situ apoptosis detection assay with Aβ42 oligomers; assay type: cell-based; settings: Aβ oligomer (20 μM) and AO (2 μM), 24 hours, compared to the control group
[2] = tested on: hippocampal CA1 area from mouse brain slides; test: Extracellular fEPSP recording in hippocampal CA1 of brain slices; settings: 1 hour
Method in brief: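 In hippocampal slices, the Schaffer collateral pathway was stimulated once every 15 s with 0.1 ms current pulses. Field potentials were recorded extracellularly in the CA1 stratum radiatum. fEPSP was measured as the negative deflection of the voltage trace from baseline. Maximal amplitude was summarised for four groups: control, Aβ (1 µM), test compound (0.1 µM), and Aβ plus test compound.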

FAM-Aβ42, sequence (P05067 672-713): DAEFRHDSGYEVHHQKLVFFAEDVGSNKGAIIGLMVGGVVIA

O=C(O)CN(CCN(CC(=O)O)CC(=O)O)CC(=O)O [EDTA]
effect of EDTA on Cu/Vc-induced degradation of FAM-Aβ42 (FAM-Aβ42; Cu(II)/EDTA/Vc (1:10:20), control experiment): inhibited the degradation

O=C1O[C@H]([C@@H](O)CO)C(O)=C1O [Vc, Vitamin C]
degradation enhancement by Vc when incubated with AO (FAM-Aβ42; AO/Vc versus AO): no significant degradation enhancement

COc1cc(/C=C/C(=O)CC(=O)/C=C/c2ccc(O)c(OC)c2)ccc1O [curcumin]
enhancement of CP-induced degradation of FAM-Aβ42 by anti-oxidants (FAM-Aβ42): neither of these anti-oxidants could enhance the degradation

NCCc1ccc(O)c(O)c1 [dopamine]
enhancement of CP-induced degradation of FAM-Aβ42 by anti-oxidants (FAM-Aβ42): neither of these anti-oxidants could enhance the degradation

NC[C@H](O)c1ccc(O)c(O)c1 [norepinephrine]
enhancement of CP-induced degradation of FAM-Aβ42 by anti-oxidants (FAM-Aβ42): neither of these anti-oxidants could enhance the degradation

Oc1ccc(/C=C/c2cc(O)cc(O)c2)cc1 [resveratrol]
enhancement of CP-induced degradation of FAM-Aβ42 by anti-oxidants (FAM-Aβ42): neither of these anti-oxidants could enhance the degradation

Aβ oligomers: Aβ42 oligomers prepared from Aβ42 peptide in F12 media at 4°C for 24 hours [reference compound]
neuritic continuity of neurons treated with Aβ oligomers (mature iPS neurons): apparent broken neuritic segments
neuritic continuity of neurons treated with Aβ oligomers (mature iPS neurons; listed as Aβ Oligomer): loss of neuritic continuity

FAM-Aβ42: a fluorescent dye conjugated Aβ [reference compound]
fluorescence intensity of FAM-Aβ42 during incubation (aggregation-induced fluorescence quenching) [1]: gradually decreasing

ascorbate oxidase [AO]
neuritic continuity of neurons treated with Aβ oligomers mixed with AO (mature iPS neurons; Aβ Oligomer (20 μM) and AO (2 μM)): no apparent broken segments; also recorded: normal length neurites
level of cell apoptosis (SH-SY5Y cells): significantly reduced
change of fEPSP magnitude by AO alone ([2]; AO alone (0.1 µM)): did not cause significant changes
maximal fEPSP amplitude, Ab-AO group ([2]; slices incubated with 1 µM Ab and 0.1 µM AO, mean ± SE): 3.61± 0.49 mV
AO-mediated cleavage of FAM-Aβ42 under N2 (FAM-Aβ42; N2 gas bubbled into the incubation buffer before incubation): considerably reduced
cleavage of FAM-Aβ42 (FAM-Aβ42; after 4 hours of incubation with AO): more than 50%

vitamin E
enhancement of CP-induced degradation of FAM-Aβ42 by anti-oxidants (FAM-Aβ42): neither of these anti-oxidants could enhance the degradation
